Experimental data: PMC3992281 (Journal of neurochemistry, 2013)

Legend:
Format in all cases: cell-based, rat
[1] = tested on: nicotine-triggered uptake of 45Ca2+ in PC12 cells; assay: Nicotinic cholinergic signal transduction: 45Ca2+ uptake; details: nicotine 60 µM, 45Ca2+ 2 µCi/ml, 5 minutes
Summary of the method: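 PC12 cells were plated on poly-L-lysine-coated dishes 2 days ahead and rinsed every 15 min for 1 h at 37°C in secretion buffer (150 mM NaCl, 5 mM KCl, 2 mM CaCl2, 10 mM Hepes, pH 7.4). Cells were exposed to ⁴⁵Ca²⁺ with drugs in Ca²⁺-free buffer for 5 min at room temperature. Uptake was stopped with ice-cold 1 mM LaCl3, followed by lysis and scintillation counting (cpm/well). Results are mean ± SEM.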

[2] = tested on: nicotinic cholinergic-stimulated catecholamine release in PC12 cells; assay: Nicotine-stimulated norepinephrine secretion from PC12 cells
Summary of the method: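 PC12 cells were washed, then stimulated with nicotine (60 µM) in secretion medium in the presence of graded concentrations of the CHGB-derived test peptide. Maximal effect was taken at 10 µM peptide. Human CHGA[352–372] served as the positive control. Norepinephrine release was measured and each experiment was repeated 3 times.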

[3] = tested on: membrane depolarization-stimulated catecholamine release in PC12 cells; assay: KCl; details: KCl 55 mM, CHGB full-length or plasmin-digested, repeated 3 times
Summary of the method: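 Rat PC12 cells (passage 10–25) grown in high-glucose DMEM with 10% horse serum and 5% FBS at 37°C in 6% CO2. After washing, cells were stimulated with KCl (55 mM) in secretion medium, with recombinant human CHGB (3.0 µM), either full-length or pre-digested with plasmin (10 µM CHGB, 2 µM plasmin, Tris-Cl pH 8.0, 150 mM NaCl, 1 hr). Three experiments.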

Molecule | inhibition of nicotine-stimulated uptake of 45Ca2+ [1] | efficacy (maximal effect), inhibition of nicotinic cholinergic secretion ([2]; nicotine 60 µM, at 10 µM peptide) | IC50 ([2]; read-out: potency (IC50) to inhibit nicotinic cholinergic-stimulated catecholamine secretion, nicotine 60 µM, repeated 3 times) | reduction of membrane depolarization-stimulated catecholamine release [3]
catestatin | ~ 82% | ~ 100% | 0.45 µM | 
CHGB: purified human recombinant mature CHGB (657 residues) with carboxy-terminal … tag, expressed in E. coli (protein, UniProt P05060 21-677, looked up, C-terminal tag) Secretogranin-1: MPVDNRNHNEGMVTRCIIEVLSNALSKSSAPPITPECRQVLKTSRKDVKDKETTENENTKFEVRLLRDPADASEAHESSSRGEAGAPGEEDIQGPTKADTEKWAEGGGHSRERADEPQWSLYPSDSQVSEEVKTRHSEKSQREDEEEEEGENYQKGERGEDSSEEKHLEEPGETQNAFLNERKQASAIKKEELVARSETHAAGHSQEKTHSREKSSQESGEETGSQENHPQESKGQPRSQEESEEGEEDATSEVDKRRTRPRHHHGRSRPDRSSQGGSLPSEEKGHPQEESEESNVSMASLGEKRDHHSTHYRASEEEPEYGEEIKGYPGVQAPEDLEWERYRGRGSEEYRAPRPQSEESWDEEDKRNYPSLELDKMAHGYGEESEEERGLEPGKGRHHRGRGGEPRAYFMSDTREEKRFLGEGHHRVQENQMDKARRHPQGAWKELDRNYLNYGEEGAPGKWQQQGDLQDTKENREEARFQDKQYSSHHTAEKRKRLGELFNPYYDPLQWKSSHFERRDNMNDNFLEGEEENELTLNEKNFFPEYNYDWWEKKPFSEDVNWGYEKRNLARVPKLDLKRQYDRVAQLDQLLHYRKKSAEFPDFYDSEEPVSTHQEAENEKDRADQTVLTEDEKKELENLAAMDLELQKIAEKFSQRG |  |  |  | ~ 23%
